Article PMC8163102 (Angewandte Chemie (International ed. in English), 2020)

Tests used:
[1] = tested on: 4T1 murine breast cancer lysates; assay: Cleavage of ACC peptide substrates in tumor lysate; format: biochemical, mouse; settings: E64 10 μM preincubation, 4T1 lysate, acidic pH; Fig. 1D
Procedure, shortened: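 ACC-reporter peptide substrates were added to 4T1 murine breast cancer lysate at acidic pH, with or without prior preincubation with the cysteine cathepsin inhibitor E64 (10 μM). Cleavage velocity was plotted as mean ± SD, n=3.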

immortalized macrophages = assay: Probe activation in cells by flow cytometry; format: cell-based; settings: E64d pretreatment; Fig. S4

SMILES	Effect of preincubation with the inhibitor on cleavage of ACC substrates 1-3 [1]	Effect of inhibitor pretreatment on labelling of cells by probe 5 (immortalized macrophages)
CC(C)C[C@H](NC(=O)[C@H]1O[C@@H]1C(=O)O)C(=O)NCCCCN=C(N)N [E64]	fully abrogated cleavage	–
CCOC(=O)[C@H]1O[C@@H]1C(=O)N[C@@H](CC(C)C)C(=O)NCCC(C)C [E64d]	–	strongly diminished labelling
